Screening results deposited in PubChem by The Scripps Research Institute Molecular Screening Center.
Hits are enriched below; roughly 4% of the tested compounds scored in any of these assays.
TAAR1 agonist: human TAAR1 agonists, primary screen, Fluo-8 calcium fluorescence, CHO RD-HGA16 cells; Trace amine-associated receptor 1 (Homo sapiens), Q96RJ0; vehicle wells 0%, saturating PEA agonist 100%; activation, % at 3 µM; actives 0.99% (n = 360,000); AID 624467, 2012;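 active = activation above the mean activation of all test compounds in the run plus 3 SD, cut at about 38% in these data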
Target sequence (Q96RJ0 whole entry, looked up): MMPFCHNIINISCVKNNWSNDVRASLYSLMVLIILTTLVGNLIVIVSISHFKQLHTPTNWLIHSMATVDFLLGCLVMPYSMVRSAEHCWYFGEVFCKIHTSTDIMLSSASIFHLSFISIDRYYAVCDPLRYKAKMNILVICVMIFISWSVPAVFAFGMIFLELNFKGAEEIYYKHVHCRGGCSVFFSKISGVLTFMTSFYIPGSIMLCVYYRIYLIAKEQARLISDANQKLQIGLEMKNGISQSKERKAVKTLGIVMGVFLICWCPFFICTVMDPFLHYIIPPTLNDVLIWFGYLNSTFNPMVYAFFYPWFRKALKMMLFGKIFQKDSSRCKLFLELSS
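Test system: RD-HGA16 (CHO) cells co-expressing Gα16 and hTAAR1; dosing: one-point dosing at 3 µM (nominal); timing: 17-24 h seeding, 75 min 37 °C dye, 30 min RT; signal: kinetic Fluo-8 calcium fluorescence; read-out basis: % activation relative to PEA EC100 response; controls: DMSO and PEA EC100; replicates: n 1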
OX1R antag-1: OX1R (HCRTR1) antagonists, primary screen, fluorescence, CHO/OX1R cells, Fluo-8 calcium, orexin A; Fluo-8 calcium fluorescence; inhibition, % at 5 µM; actives 0.43% (n = 330,000); Orexin/Hypocretin receptor type 1 (Homo sapiens), O43613; AID 434989, 2010;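 active = inhibition above its plate's threshold, mean inhibition of all tested compounds on the plate plus 3 SD, cut at about 37% in these data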;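 also: 0% = orexin A challenge wells and 100% = SB-334867-A antagonist wells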
Target sequence (O43613 whole entry, looked up): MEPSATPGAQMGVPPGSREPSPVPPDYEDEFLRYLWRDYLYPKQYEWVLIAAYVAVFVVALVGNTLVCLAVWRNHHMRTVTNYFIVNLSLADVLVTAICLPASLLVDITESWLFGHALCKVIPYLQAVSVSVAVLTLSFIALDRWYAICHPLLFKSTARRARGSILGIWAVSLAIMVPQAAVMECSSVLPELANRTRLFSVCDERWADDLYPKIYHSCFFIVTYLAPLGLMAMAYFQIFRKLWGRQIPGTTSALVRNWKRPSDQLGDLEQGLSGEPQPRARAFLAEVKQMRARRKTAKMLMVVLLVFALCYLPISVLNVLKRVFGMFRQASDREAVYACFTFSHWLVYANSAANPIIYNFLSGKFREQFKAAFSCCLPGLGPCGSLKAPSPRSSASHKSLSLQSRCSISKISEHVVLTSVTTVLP
CHO parental Ca: ATP-evoked calcium signal inhibitors, parental CHO, primary screen, counter-screen for OX1R antagonist project, cell-based, fluorescence, Fluo-8 calcium dye; parental CHO-K1, ATP-induced calcium, Fluo-8 fluorescence; inhibition, % at 5.6 µM; actives 0.63% (n = 330,000);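 active = inhibition above that plate's mean sample inhibition plus 3 SD, cut at about 26% in these data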;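 also: 0% = ATP-challenged DMSO wells and 100% = DMSO wells without ATP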
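Test system: untransfected parental CHO cell line; also added: ATP stimulus; dosing: 5.6 µM, single dose; signal: calcium-sensitive Fluo-8 fluorescence; measure: percent inhibition of ATP-evoked calcium rise, normalized to controls; benchmarks: low control ATP plus DMSO, high control DMSO only; replication: one well per compound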
TAAR1 antagonist: human TAAR1 antagonists, primary screen, Fluo-8 calcium fluorescence, CHO RD-HGA16 cells; Trace amine-associated receptor 1 (Homo sapiens), Q96RJ0; antagonist; inhibition, % at 3 µM; actives 1.5% (n = 360,000); AID 624466, 2012;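 active = inhibition above a per-plate cutoff, the mean inhibition of test compounds on that plate plus 3 SD, cut at about 49% in these data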;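 also: 0% = DMSO plus EC80 beta-PEA response and 100% = DMSO alone without agonist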
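Assay system: RD-HGA16 CHO cells with stable hTAAR1 and Gα16 / Reagent: EC80 β-phenethylamine stimulus / Doses: 3 µM, single point / Timing: dye loading 75 min at 37 °C, then 30 min room temperature / Measured by: Fluo-8 intracellular calcium dye fluorescence, real-time kinetic reads / Controls: vehicle wells and EC80 agonist wells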
OX1R antag-2: antagonists of human orexin 1 receptor (OX1R). OX1R-expressing cells, FRET antagonist read-out. inhibition, % at 6.6 µM. actives 1.8% (n = 330,000). AID 485270, 2010; in the data active = inhibition mostly above about 38%, no sharp cut-off; inactive = mostly below about 40%;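 also: 0% = agonist challenge alone and 100% = reference antagonist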
TAAR1 ag conf: human TAAR1 agonists, retest of hits, confirmation, Fluo-8 calcium fluorescence, CHO RD-HGA16 cells; scaled: DMSO 0%, maximal phenethylamine 100%; activation, % at 3 µM; shares compounds with TAAR1 agonist; actives 82% (n = 2,400); AID 651783, 2012;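 active = activation above a cutoff set at the run's mean compound activation plus 3 SD, cut at about 39% in these data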
Ga16 nonsel ag: nonselective calcium mobilization agonists, CHO-Ga16 cells, counter-screen for hTAAR1 agonist project, cell-based, fluorescence, CHO-Ga16 parental line. shares compounds with TAAR1 agonist. Fluo-8 calcium fluorescence; normalized to maximal ATP response, DMSO zero. activation, % at 3 µM. actives 50% (n = 2,400);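 active = activation above the run cutoff, the mean activation over all tested wells plus 3 SD, cut at about 12% in these data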;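 also: 0% = DMSO wells and 100% = maximal ATP response on the peak over basal ratio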
TAAR1 desensitize: TAAR1 desensitization by agonist hits, confirmation, counter-screen for TAAR1 agonist project, cell-based, fluorescence, tachyphylaxis. AID 651951, 2012. CHO RD-HGA16 hTAAR1, Fluo-8 calcium, beta-PEA response inhibition. actives 46% (n = 2,400). inhibition, % at 3 µM. shares compounds with TAAR1 agonist;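 active = inhibition above the run cutoff, the mean inhibition of all test compounds plus 3 SD, cut at about 49% in these data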;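 also: beta-PEA stimulus applied at its EC80; loss of beta-PEA calcium signal after compound pretreatment read as receptor desensitization; 0% = DMSO with beta-PEA at EC80 and 100% = DMSO alone without agonist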
Ga16 nonsel ant: inhibition of ATP-evoked calcium response in CHO-Ga16 cells, counter-screen for TAAR1 agonist project, cell-based, fluorescence; CHO-Ga16 ATP-induced calcium, Fluo-8 fluorescence; shares compounds with TAAR1 agonist; inhibition, % at 3 µM; actives 39% (n = 2,400);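 active = inhibition above the plate's mean compound inhibition plus 3 SD, computed per plate, cut at about 22% in these data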;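 also: 0% = EC80 ATP with DMSO and 100% = DMSO wells without ATP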
* hit, by the source's call; · = no result given.

SMILES | TAAR1 agonist | OX1R antag-1 | CHO parental Ca | TAAR1 antagonist | OX1R antag-2 | TAAR1 ag conf | Ga16 nonsel ag | TAAR1 desensitize | Ga16 nonsel ant
CC1=C(C)CC(C(=O)Nc2ccc(C(=O)N3CCOCC3)cc2)C(C(=O)O)C1 (stereo not given) | 2.2 | -4.9 | -3.4 | 11.9 | 12.4 | · | · | · | ·
Cc1cccc(CC(C)NC(=O)c2cc(COc3ccc(F)cc3F)on2)n1 (stereo not given) | 88.3* | -6.8 | -7.0 | 99.2* | -0.5 | 9.1 | 5.3 | 14.0 | 7.3
COc1ccc(CN2C[C@H](COCc3ccccc3)Oc3cccc(N4CCCC4)c3S2(=O)=O)cc1 | 1.3 | · | · | -29.9 | · | · | · | · | ·
CCOC(=O)/C(=C\C=C1/Sc2cc(OCC)c(OCC)cc2N1CC)C(C)=O | 121.1* | 91.4* | 68.8* | 62.5* | 9.1 | 166.9* | 225.0* | 79.5* | 85.9*
C=CCN(c1ccc(OC)cc1)S(=O)(=O)c1ccc(Cl)c(C(=O)OCC(=O)NC2CC2)c1 | 2.5 | -31.6 | -32.1 | 7.4 | 24.1 | · | · | · | ·
Cc1ccc(N2C(=O)C3C4C=CC(CNC(=S)Nc5cccc(Cl)c5)(O4)C3C2=O)cc1 (stereo not given) | 8.4 | 1.1 | -14.2 | 0.1 | 29.8 | · | · | · | ·
O=C(NCC1CCN(C(=O)C(=O)c2cccs2)CC1)c1ccncc1 | 1.6 | · | · | 15.9 | · | · | · | · | ·
Cc1ccc(-n2nc3c(=O)n(CCCC(=O)NCCc4ccccc4)nc(C)c3c2C)cc1 | 41.0* | -29.2 | -18.0 | -23.0 | 9.5 | 36.2 | 5.0 | -0.6 | 8.0
Oc1ccc(C2CNCc3sccc32)cc1O (stereo not given) | 91.6* | -18.8 | -6.8 | 78.2* | 4.4 | 104.7* | 6.3 | 94.6* | 4.8
Nc1cnnc(N/N=C\c2ccccc2)c1Cl | 45.8* | -13.9 | -3.8 | -17.4 | 11.5 | 68.5* | 0.1 | 22.2 | 5.0
COC(=O)c1ccc(NC(=O)c2cccc(NC(=O)c3ccccc3)c2)cc1 | 6.3 | -13.2 | -11.3 | 2.2 | 9.6 | · | · | · | ·
O=C(Nc1ccc(Cl)c(Cl)c1)C1C2C=CC3(O2)C1C(=O)N(CCN1CCCCC1)C3C(=O)NC1CCCCC1 (stereo not given) | -3.7 | -34.8 | -22.4 | -6.3 | -4.5 | · | · | · | ·
COc1ccc(C(=O)NC(=S)NNC(=O)c2c(-c3ccccc3)noc2C)cc1OC | 68.2* | -23.0 | -4.9 | -0.8 | 5.8 | 69.7* | 46.5* | 24.1 | 10.7
CCOC(=O)N1CCN(C(=O)C[C@H]2C[C@@]3(C(=O)OC)C(=C[C@H](C(C)(C)C)O[C@@H]3C)N(CCC3=CCCCC3)C2=O)CC1 | -2.8 | · | · | -64.2 | · | · | · | · | ·
Nc1cc(Cl)nc(N/N=C/c2c(O)ccc3ccccc23)n1 | 3.1 | 12.8 | -5.1 | 15.5 | 10.3 | · | · | · | ·
Nc1cc(C(=O)OCC(=O)N2CCOCC2)ccc1Cl | 3.7 | 3.7 | 3.9 | -17.1 | 15.6 | · | · | · | ·
O=C(NCCc1ccccc1F)[C@@H]1CSC2c3ccccc3C(=O)N21 (stereo not given in full) | 59.6* | -19.6 | -20.0 | 22.1 | 20.9 | 65.1* | 2.6 | 38.3 | 9.2
COc1cccc(-c2c(C(=O)N/N=C/c3ccc(C)s3)nnn2-c2nonc2N)c1 | 64.6* | -3.8 | -7.1 | 16.6 | 1.2 | 86.9* | 43.8* | 40.2 | 12.0
O=C(Nc1cccc([N+](=O)[O-])c1)ONC1=NCCCCC1 | 5.2 | -4.1 | 0.4 | -15.9 | 16.8 | · | · | · | ·
CCc1cc(=O)oc2cc(C)c(CN3CCCC(C)C3)c(O)c12 (stereo not given) | 50.7* | -18.7 | -9.2 | 6.9 | 0.6 | 82.4* | 1.0 | 39.6 | -0.2
COc1ccc2c(c1)CCC1(C)CC(=O)C(Br)=C21 (stereo not given) | 7.5 | · | · | -21.6 | · | · | · | · | ·
Cc1ccc(NC(=O)C(C)OC(=O)c2n[nH]c3ccccc23)cc1 (stereo not given) | -2.2 | -30.2 | -6.9 | 4.0 | 29.5 | · | · | · | ·
CCCCNc1cccc2c1S(=O)(=O)N[C@H](C)CO2 | 1.0 | · | · | 8.4 | · | · | · | · | ·
COc1ccc(NC(=O)CSc2nnc(-c3ccc(F)cc3)o2)cn1 | 2.0 | -9.1 | -8.8 | -4.8 | -4.3 | · | · | · | ·
CC(=C/c1ccccc1)/C=N/n1cnnc1 | 96.4* | -9.8 | 6.5 | 25.4 | 2.7 | 37.2 | 59.0* | 19.4 | 16.7
SMILES | TAAR1 agonist | OX1R antag-1 | CHO parental Ca | TAAR1 antagonist | OX1R antag-2 | TAAR1 ag conf | Ga16 nonsel ag | TAAR1 desensitize | Ga16 nonsel ant
COc1ccccc1-n1cnnc1SCC(=O)NCC1CCCO1 (stereo not given) | 9.2 | -30.8 | -0.8 | -11.3 | 0.3 | · | · | · | ·
CC(Oc1ccc(Cl)cc1)C(=O)Nc1ccc(S(=O)(=O)N2CCOCC2)cc1 (stereo not given) | 110.5* | 19.8 | 15.1 | 47.9 | -3.3 | 114.3* | 72.2* | 74.8* | 42.2*
Cc1ccc(-c2nnn(CC(=O)NCCc3ccc4c(c3)OCO4)n2)cc1 | 77.7* | 1.3 | 20.8 | 67.3* | 3.6 | 47.4* | 10.3 | 22.6 | 16.0
Cc1ccc(S(=O)(=O)NC(=O)Nc2cccc(S(=O)(=O)N(C)C)c2)cc1 | 1.1 | -12.8 | -7.5 | -1.8 | -3.1 | · | · | · | ·
O=C(CCNC(=O)c1ccc([N+](=O)[O-])cc1)Nc1ccc(F)cc1 | 9.6 | -12.9 | -5.3 | 3.9 | 31.2 | · | · | · | ·
CC(=O)C[C@@H](O)CC(=O)[C@@H]1OC(=O)[C@@H](C)CCCCc2ccccc21 | 1.2 | -19.7 | 2.1 | -29.9 | 9.7 | · | · | · | ·
COC(=O)CC#C[C@@H](C)[C@H](NS(=O)(=O)c1ccc(C)cc1)C(C)(C)C | 1.0 | · | · | -10.0 | · | · | · | · | ·
COC(=O)C1(F)C(=O)NC(=O)NC1OC (stereo not given) | 0.8 | · | · | -17.1 | · | · | · | · | ·
Cc1cc(=O)[nH]c(SCC(=O)NCCc2ccccc2)n1 | · | -18.5 | -5.1 | · | 8.9 | · | 2.5 | · | 13.3
CN(Cc1nc2ccccc2c(=O)[nH]1)C(=O)c1ccc(S(=O)(=O)N2CCCC2)cc1 | 0.2 | -16.8 | -7.1 | 5.6 | 7.5 | · | · | · | ·
O=c1[nH]c(CN(CCc2ccccc2)S(=O)(=O)c2ccc(Cl)cc2)nc2ccccc12 | 78.7* | -36.2 | -23.1 | 73.2* | 12.8 | 89.6* | 14.4* | 95.4* | 23.8*
